Results on 2 compounds are retold here after ChEMBL document CHEMBL6092224, “The Discovery and Preclinical Profile of ALG-000184, a Prodrug of the Potent Hepatitis B Virus Capsid Assembly Modulator ALG-001075” (J Med Chem, 2024).

Data set [1] is described as follows: Plasma protein binding in dog at 2 uM incubated for 4 to 24 hrs by equilibrium dialysis method. The class given is ADME, cell-free, Canis lupus familiaris. The note with it: time 4-24 hrs, read-out: PPB (converted). The essentials:
(§1)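 Rapid equilibrium dialysis in mouse, rat, dog, monkey or human plasma for 4 or 24 h at 2 μM.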
In general terms: In equilibrium dialysis free small molecules cross a membrane that holds back macromolecules.

Data set [2] is described as follows: Plasma protein binding in mouse at 2 uM incubated for 4 to 24 hrs by equilibrium dialysis method. Format: ADME, cell-free. The note with it: time 4-24 hrs, read-out: PPB. The essentials: as §1
In data set [3] the target is Solute carrier family 22 member 6 (Homo sapiens, UniProt Q4U2R8). The experiment in a line: Inhibition of OAT1 (unknown origin) transfected in HEK293 cells. The class given is cell-based. The essentials: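 HEK-293 cells transfected with the uptake transporter; uptake of known probe substrates measured with test compound at eight concentrations (0.0229–50.0 μM or 0.0457–100 μM); inhibition at each concentration used to calculate IC50.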
Chain of Solute carrier family 22 member 6 (Q4U2R8 whole entry): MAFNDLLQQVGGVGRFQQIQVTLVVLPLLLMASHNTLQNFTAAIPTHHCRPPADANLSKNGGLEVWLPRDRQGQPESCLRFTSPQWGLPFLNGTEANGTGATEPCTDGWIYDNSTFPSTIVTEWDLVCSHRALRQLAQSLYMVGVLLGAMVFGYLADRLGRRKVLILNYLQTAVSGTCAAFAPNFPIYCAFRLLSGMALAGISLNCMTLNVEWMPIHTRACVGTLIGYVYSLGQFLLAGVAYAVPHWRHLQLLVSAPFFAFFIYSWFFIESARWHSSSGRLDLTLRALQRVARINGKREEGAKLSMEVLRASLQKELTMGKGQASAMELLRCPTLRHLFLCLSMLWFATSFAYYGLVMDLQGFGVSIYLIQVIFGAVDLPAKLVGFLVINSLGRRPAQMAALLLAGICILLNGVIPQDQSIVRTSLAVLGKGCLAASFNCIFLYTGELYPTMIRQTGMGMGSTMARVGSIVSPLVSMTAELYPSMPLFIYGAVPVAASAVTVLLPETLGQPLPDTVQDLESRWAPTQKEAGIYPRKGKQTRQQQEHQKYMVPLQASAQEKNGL

A short description of data set [4]: Stability in simulated intestinal fluid for >24 hrs. The class given is physicochemical. The note with it: simulated gi fluid. The procedure, abridged:
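Stability tested in simulated gastric fluid containing pepsin and simulated intestinal fluid containing pancreatin.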

Data set [5] is described as follows: Plasma protein binding in human at 2 uM incubated for 4 to 24 hrs by equilibrium dialysis method. The class given is ADME, cell-free. The note with it: time 4-24 hrs, read-out: PPB (converted). The essentials: as §1
Data set [6] can be described thus: Prodrug conversion in Beagle dog assessed as formation of N-(3-cyano-4-fluorophenyl)-4-(2-((3-ethynyloxetan-3-yl)amino)-2-oxoacetyl)-1,3,5-trimethyl-1H-pyrrole-2-carboxamide metabolite at 6.3 mg/kg, po measured for 24 hrs. The class given is ADME, organism-based, Canis lupus familiaris. To be noted: in vivo. The procedure, abridged:
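Single oral prodrug dose at molar equivalent of 30 mg/kg (rats) or […] of parent in 95% PEG 400/5% copovidone; whole blood collected into 4 volumes 75% MeOH/25% acetonitrile, centrifuged, parent quantified by LC-MS/MS; noncompartmental PK analysis.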

A short description of data set [7]: Ratio of drug concentration in blood to plasma in Cynomolgous monkey at 5 uM incubated for 60 mins. Format: ADME, cell-free, Macaca fascicularis. To be noted: cynomolgus monkey. The procedure, abridged:
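Compound at 5 μM in whole blood of each species, 37 ± 1 °C for 60 min; blood-to-plasma ratio and red blood cell partitioning determined.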

Data set [8] in a line: Toxicity in C57BL/6 mouse infected with AAV-Hepatitis B virus assessed as change in ALT level at 15 to 50 mg/kg, po qd for 56 days followed by induction of compound washout period for 14 days. To be noted: in vivo, 1680 h, dose 15-50 mg/kg, time 70 day. Format: organism-based.
A short description of data set [9]: Half life in C57BL/6J mouse at 5 mg/kg, po by LC-MS/MS analysis. To be noted: in vivo. The class given is ADME, organism-based. The procedure, abridged:
(§2)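 Single dose to fasted male C57BL6 mice, Sprague-Dawley rats, beagle dogs and cynomolgus monkeys, either IV at 1 mg/kg or PO as a solution at 5 mg/kg, in 80% PEG 400 in water. Plasma concentrations were measured by LC-MS/MS. PK parameters come from noncompartmental analysis using nominal doses and nominal sampling times.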

A short description of data set [10]: AUC (infinity) in C57BL/6J mouse at 5 mg/kg, po by LC-MS/MS analysis. To be noted: in vivo. Format: ADME, organism-based. The procedure, abridged: as §2
A short description of data set [11]: Tmax in Beagle dog at 5 mg/kg, po by LC-MS/MS analysis. The class given is ADME, organism-based, Canis lupus familiaris. To be noted: in vivo. The essentials: (§3)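 Fasted males (C57BL6 mice, Sprague−Dawley rats, beagle dogs, cynomolgus monkeys) given a single oral solution dose of 5 mg/kg in 80% PEG 400 in water. Plasma sampled over time, analysed by LC-MS/MS. Noncompartmental analysis used nominal doses and nominal sampling times.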

A short description of data set [12]: Efflux ratio of apparent permeability in human Caco-2 cells at 1 uM incubated for 1 hr. The class given is ADME, cell-based. The essentials: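 Bidirectional transport across Caco-2 cells in HBSS, pH 7.4, 0.1% final DMSO. Compound was tested at 1 or 2 μM for 1 h at 37 °C, 5% CO2. Apical and basal samples gave apparent permeability A→B and B→A, and the efflux ratio.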

The target in data set [13] is Organic anion transporter 1 (Homo sapiens). The experiment in a line: Inhibition of OAT1 (unknown origin) transfected in HEK293 cells.
Data set [14] in a line: Oral bioavailability in Beagle dog at 5 mg/kg by LC-MS/MS analysis. Format: ADME, organism-based, Canis lupus familiaris. The note with it: in vivo. The procedure, abridged:
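Fasted male C57BL6 mice, Sprague–Dawley rats, beagle dogs, cynomolgus monkeys; single IV dose 1 mg/kg or PO solution 5 mg/kg in 80% PEG 400 in water; plasma concentrations measured, noncompartmental analysis with nominal doses and times; F from PO vs IV AUC.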

In data set [15] the test system is Hepatitis B virus. The experiment in a line: Antiviral activity against HBV genotype D infected in human HepG2.117 cells assessed as decrease in HBV DNA production in presence of 40 percent human serum by qPCR analysis. The class given is functional, organism-based. The essentials: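 HepG2.117 cells (integrated genotype D HBV genome, Tet-off promoter; kept in 1 μg/mL doxycycline) were seeded at 20,000 cells/well and given serial compound dilutions (2% DMSO) for 3 days at 37 °C. Lysates were taken in 0.33% NP40. Intracellular HBV DNA was quantified by qPCR and EC50/EC90 derived. For serum shift, 40% human serum was present during incubation. Mean ± SEM, n=3 (serum) or 13.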

Data set [16] can be described thus: Clearance in Sprague-Dawley rat at 1 mg/kg, iv by LC-MS/MS analysis. The class given is ADME, organism-based. The note with it: in vivo. The procedure, abridged: as §2
A short description of data set [17]: AUC (infinity) in Sprague-Dawley rat at 5 mg/kg, po by LC-MS/MS analysis. Format: ADME, organism-based. To be noted: in vivo. The procedure, abridged:
as §2

The nature of data set [18]: AUC (infinity) in Beagle dog at 5 mg/kg, po by LC-MS/MS analysis. Format: ADME, organism-based, Canis lupus familiaris. The note with it: in vivo. The essentials:
as §2

A short description of data set [19]: AUC (infinity) in Cynomolgous monkey at 5 mg/kg, po by LC-MS/MS analysis. Format: ADME, organism-based, Macaca fascicularis. To be noted: cynomolgus monkey, in vivo. The essentials:
as §2

Data set [20] can be described thus: Effect on cell proliferation in bone marrow (unknown origin) upto 10 uM. The class given is toxicity, tissue-based.
Data set [21] in a line: Tmax in Sprague-Dawley rat at 5 mg/kg, po by LC-MS/MS analysis. Format: ADME, organism-based. The note with it: in vivo. The procedure, abridged: as §3
A short description of data set [22]: Plasma protein binding in human at 1 uM incubated for 4 to 24 hrs by equilibrium dialysis method. The note with it: time 4-24 hrs, read-out: PPB (converted). The class given is ADME, cell-free. The essentials:
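Rapid equilibrium dialysis in mouse, rat, dog, monkey or human plasma for 4 or 24 h; test concentrations 1, […].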

Data set [23] can be described thus: Metabolic stability in human assessed as half life at 1 uM incubated upto 180 mins.
In data set [24] the test system is Hepatitis B virus. The experiment in a line: Antiviral activity against HBV infected in human primary hepatocyte cells assessed as decrease in HBsAg level pre-infected cells with virus followed by compound treatment for 3 days and subsequent replacement of medium with compound measured after 4 days by CLIA. Format: functional, organism-based.
Data set [25] is described as follows: Volume of distribution at steady state in Sprague-Dawley rat at 1 mg/kg, iv by LC-MS/MS analysis. Format: ADME, organism-based. The note with it: in vivo, read-out: Vdss. The essentials:
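Fasted males (C57BL6 mice, Sprague−Dawley rats, beagle dogs, cynomolgus monkeys) given a single IV dose of 1 mg/kg in 80% PEG 400 in water. Plasma concentrations measured by LC-MS/MS. Vss derived by noncompartmental analysis using nominal dose and nominal sampling times.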

In data set [26] the test system is Hepatitis B virus. The experiment in a line: Antiviral activity against AAV-Hepatitis B virus infected in C57BL/6 mouse assessed as reduction in baseline HBV DNA production at 15 to 50 mg/kg, po qd for 56 days followed by induction of compound washout period measured after 7 days. Format: functional, organism-based. The note with it: dose 15-50 mg/kg, time 63.0 day.

Active and inactive are the calls of the source. The rule behind the calls is not given here.

Take `C#CC1(N(COP(=O)([O-])[O-])C(=O)C(=O)c2c(C)c(C(=O)Nc3ccc(F)c(C#N)c3)n(C)c2C)COC1.[Na+].[Na+]`: the fraction unbound at 2 µM in [1] is 0.179; in [2], 0.0913; in [5] it was 0.11. Moreover, half-maximal inhibition in [3] (IC50) was put at 10800 nM. Besides, in data set [4], the Stability entry is on record as “Stable”. Further, the Drug metabolism entry in [6] is “metabolite_detected”.

Regarding `C#CC1(NC(=O)C(=O)c2c(C)c(C(=O)Nc3ccc(F)c(C#N)c3)n(C)c2C)COC1`, the blood plasma ratio at 1 h, 5 µM in [7] turned out to be 0.83. In addition, the Activity entry in [8] and in data set [20] was “Non-toxic” each time. Also, in data set [9], the half-life (usually the time in which the quantity being followed falls by half) is 1.55 h. Besides, the area under the curve AUC(0-inf) (usually total exposure, with the tail of the curve extrapolated) turned out to be 7990 ng·h/mL in data set [10], 8720 ng·h/mL in data set [17], 24500 ng·h/mL in data set [18] and 2190 ng·h/mL in data set [19]. In addition, the Tmax (usually the time from dosing to the highest level) in data set [11] came out at 2.17 h; in data set [21] it was 1.67 h. For the same compound, the efflux ratio – broadly, a quotient of directional permeabilities that is used to spot active efflux – at 1 h, 1 µM in data set [12] was determined as 7.8. In addition, the IC50 (in general, the concentration that gives 50% inhibition) in data set [13] was more than 11800 nM. Moreover, the bioavailability (commonly the share of a dose that reaches the circulation, judged against a reference dose that is usually intravenous) in data set [14] was 57.5%. The EC50 (usually the concentration at which the effect is half-maximal) in the data set on Hepatitis B virus [15] was 7.48 nM; in the data set on Hepatitis B virus [24] it was 70 nM. For the same compound, the clearance – broadly, a measure of how efficiently the substance is removed, as volume per time – in data set [16] worked out at 6.09 mL/min/kg. The fraction unbound at 1 µM in data set [22] is 0.191. Further, the half-life at 1 µM in data set [23] is more than 6 h. Besides, in [25], the Vd stood at 0.5 L/kg. Moreover, the result with Hepatitis B virus [26] was inactive.
